ChEMBL document CHEMBL1800004, “Discovery of 4-anilinofuro[2,3-b]quinoline derivatives as selective and orally active compounds against non-small-cell lung cancers” (J Med Chem, 2011)
Calls of active or inactive are those of the source. The calls are words filed in the database; no cut-off is given here.

Columns and labels:
[1] = Oral bioavailability in fasted CD-1(Crl) mouse at 20 mg/kg administered as single dose; format: ADME, organism-based; conditions: in vivo
Outline: (§1)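 Fasted male CD-1 (Crl) mice received a single intravenous dose of 2.0 mg/kg or a single oral dose of 20 mg/kg. Parameters came from mean plasma concentration–time profiles, run by a contract lab.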

[2] = AUC (0 to infinity) in fasted CD-1(Crl) mouse at 20 mg/kg, po administered as single dose; format: ADME, organism-based; parameters: dose 20 mg/kg, route oral, time infinity; conditions: plasma
Outline: (§2)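 Fasted male CD-1 (Crl) mice each received a single intravenous dose of 2.0 mg/kg or a single oral dose of 20 mg/kg, and plasma concentration–time profiles were recorded. For the iv route, Cmax was extrapolated to plasma concentration at time 0. Half-life was derived from terminal time-point windows specified per compound.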

Lung = experiment: Drug uptake in lung of orthotropic lung cancer nude mouse model xenografted with human H1229 cells at 120 mg/kg, po administered for 2 weeks; format: ADME, organism-based; parameters: dose 120 mg/kg, route oral; conditions: in vivo, 336 h
[3] = Tmax in fasted CD-1(Crl) mouse at 20 mg/kg, po administered as single dose; format: ADME, organism-based; parameters: dose 20 mg/kg, route oral; conditions: in vivo; outline: as §1
[4] = Volume of distribution at steady state in fasted CD-1(Crl) mouse at 2 mg/kg, iv administered as single dose; format: ADME, organism-based; parameters: dose 2 mg/kg, route intravenous; conditions: in vivo, read-out: Vdss; outline: as §1
[5] = Clearance in fasted CD-1(Crl) mouse at 2 mg/kg, iv administered as single dose; format: ADME, organism-based; parameters: dose 2 mg/kg, route intravenous; conditions: in vivo; outline: as §2
[6] = Aqueous solubility of the compound by UV/ vis spectrophotometry; format: physicochemical
Outline: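 Excess solid was added to doubly distilled water, sonicated 5 min, then stirred overnight at 25 °C to reach equilibrium. After centrifugation, supernatant absorbance was read by UV/vis at 315–420 nm against per-compound standard curves.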

[7] = Mean residence time in fasted CD-1(Crl) mouse at 20 mg/kg, po administered as single dose; format: ADME, organism-based; parameters: dose 20 mg/kg, route oral; conditions: in vivo; outline: as §1
[8] = Apparent volume of distribution in fasted CD-1(Crl) mouse at 2 mg/kg, iv administered as single dose; format: ADME, organism-based; parameters: dose 2 mg/kg, route intravenous; conditions: in vivo, read-out: Vz; outline: as §2
[9] = Cmax in fasted CD-1(Crl) mouse at 2 mg/kg, iv administered as single dose; format: ADME, organism-based; parameters: dose 2 mg/kg, route intravenous; conditions: in vivo; outline: as §2
[10] = Mean residence time in fasted CD-1(Crl) mouse at 2 mg/kg, iv administered as single dose; format: ADME, organism-based; parameters: dose 2 mg/kg, route intravenous; conditions: in vivo; outline: as §1
[11] = Half life in fasted CD-1(Crl) mouse at 20 mg/kg, po administered as single dose measured after 2 to 24 hrs post dose; format: ADME, organism-based; parameters: dose 20 mg/kg, route oral; conditions: in vivo; outline: as §2
[12] = AUC (0 to infinity) in fasted CD-1(Crl) mouse at 2 mg/kg, iv administered as single dose; format: ADME, organism-based; parameters: time infinity, dose 2 mg/kg, route intravenous; conditions: plasma; outline: as §2
[13] = Cmax in fasted CD-1(Crl) mouse at 20 mg/kg, po administered as single dose; format: ADME, organism-based; parameters: dose 20 mg/kg, route oral; conditions: in vivo; outline: as §2
[14] = Half life in fasted CD-1(Crl) mouse at 2 mg/kg, iv administered as single dose measured after 9 to 27 hrs post dose; format: ADME, organism-based; parameters: dose 2 mg/kg, route intravenous; conditions: in vivo; outline: as §2
NCI-H460 [15] = experiment: Antitumor activity against human NCI-H460 cells xenografted subcutaneously in BALB/c nude mouse assessed as survival rate at 10 to 20 mg/kg, ip for 6 days relative to control; format: functional, organism-based
Outline: (§3)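 NCI-H460 cells were grown in RPMI1640 with 10% NBS and harvested by trypsin. 5 × 10⁶ cells in 40% Matrigel were injected subcutaneously into the flanks of 6–8-week-old Balb/c nude mice. Once tumors reached 5 mm³, dosing ran 6 days (ip 10 or 20; oral 60 or 120), vehicle DMSO/1.4% Tween 80/1% carboxymethylcellulose saline. Tumors were caliper-measured, weighed at sacrifice, and survival analyzed by Kaplan–Meier.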

NCI-H460 [16] = experiment: Increase in cyclin B level in human NCI-H460 cells after 16 hrs by immunoblotting analysis; format: functional, cell-based
Outline: (§4)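 H460 lysates were immunoblotted for MPM2 and cyclin B after 16 h treatment across a concentration series.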

Bos taurus [17] = species on record: Bos taurus; experiment: Inhibition of bovine tubulin assessed as inhibition of microtubule formation preincubated at 1 uM by light-scattering assay relative to control
Outline: (§5)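 Light-scattering assay with 5 μg bovine tubulin preincubated with compound. Spontaneous microtubule formation was followed as turbidity increase at OD 340 nm and compared with the untreated control.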

[18] = biological target: DNA topoisomerase 2-alpha (Homo sapiens) (UniProt P11388); experiment: Inhibition of human topoisomerase 2 mediated relaxation of super coiled pBR322 plasmid DNA at 30 uM after 30 mins by agarose gel electrophoresis
Chain of DNA topoisomerase 2-alpha (Homo sapiens) (P11388 whole entry): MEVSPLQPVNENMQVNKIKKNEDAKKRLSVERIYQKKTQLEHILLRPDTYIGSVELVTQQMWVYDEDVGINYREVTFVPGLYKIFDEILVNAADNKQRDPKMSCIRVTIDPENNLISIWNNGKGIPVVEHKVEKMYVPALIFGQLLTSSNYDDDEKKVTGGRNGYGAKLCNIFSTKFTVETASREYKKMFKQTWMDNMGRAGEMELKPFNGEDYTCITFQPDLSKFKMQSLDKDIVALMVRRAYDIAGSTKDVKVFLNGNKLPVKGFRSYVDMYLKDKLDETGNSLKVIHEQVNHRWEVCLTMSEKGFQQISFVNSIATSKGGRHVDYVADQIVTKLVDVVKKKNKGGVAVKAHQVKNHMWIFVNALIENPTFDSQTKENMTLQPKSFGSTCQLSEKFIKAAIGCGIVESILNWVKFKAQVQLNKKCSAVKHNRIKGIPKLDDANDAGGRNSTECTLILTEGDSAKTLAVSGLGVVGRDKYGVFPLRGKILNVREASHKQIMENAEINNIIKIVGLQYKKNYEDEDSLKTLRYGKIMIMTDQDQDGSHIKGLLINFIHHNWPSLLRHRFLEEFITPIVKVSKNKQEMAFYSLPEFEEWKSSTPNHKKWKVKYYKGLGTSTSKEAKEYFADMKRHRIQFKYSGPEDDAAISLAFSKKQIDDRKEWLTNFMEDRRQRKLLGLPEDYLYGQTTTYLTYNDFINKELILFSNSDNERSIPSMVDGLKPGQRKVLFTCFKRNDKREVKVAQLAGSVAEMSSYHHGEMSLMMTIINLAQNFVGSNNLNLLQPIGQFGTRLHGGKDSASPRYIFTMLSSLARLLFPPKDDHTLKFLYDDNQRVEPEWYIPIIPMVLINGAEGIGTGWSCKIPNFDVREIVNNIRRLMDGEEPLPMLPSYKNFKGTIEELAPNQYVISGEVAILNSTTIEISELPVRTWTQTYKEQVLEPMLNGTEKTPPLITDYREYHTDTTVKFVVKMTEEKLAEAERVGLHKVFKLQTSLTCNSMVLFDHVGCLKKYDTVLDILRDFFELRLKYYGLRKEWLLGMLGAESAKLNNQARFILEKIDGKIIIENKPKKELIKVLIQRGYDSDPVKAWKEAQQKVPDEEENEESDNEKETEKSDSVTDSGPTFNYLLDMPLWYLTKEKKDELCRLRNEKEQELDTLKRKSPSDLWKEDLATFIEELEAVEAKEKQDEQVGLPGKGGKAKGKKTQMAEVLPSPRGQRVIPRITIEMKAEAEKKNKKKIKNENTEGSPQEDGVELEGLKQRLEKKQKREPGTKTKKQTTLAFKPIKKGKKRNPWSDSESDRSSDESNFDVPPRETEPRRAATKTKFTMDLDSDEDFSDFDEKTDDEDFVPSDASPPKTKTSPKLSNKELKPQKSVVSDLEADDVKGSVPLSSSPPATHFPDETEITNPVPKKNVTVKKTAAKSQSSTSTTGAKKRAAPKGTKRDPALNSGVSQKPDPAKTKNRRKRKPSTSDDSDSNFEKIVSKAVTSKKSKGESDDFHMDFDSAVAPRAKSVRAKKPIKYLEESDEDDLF

[19] = biological target: T1, DNA topoisomerase 1 (Homo sapiens) (UniProt P11387); experiment: Inhibition of human topoisomerase 1 mediated relaxation of super coiled pBR322 plasmid DNA at 30 uM after 30 mins by agarose gel electrophoresis
T1 sequence (whole entry): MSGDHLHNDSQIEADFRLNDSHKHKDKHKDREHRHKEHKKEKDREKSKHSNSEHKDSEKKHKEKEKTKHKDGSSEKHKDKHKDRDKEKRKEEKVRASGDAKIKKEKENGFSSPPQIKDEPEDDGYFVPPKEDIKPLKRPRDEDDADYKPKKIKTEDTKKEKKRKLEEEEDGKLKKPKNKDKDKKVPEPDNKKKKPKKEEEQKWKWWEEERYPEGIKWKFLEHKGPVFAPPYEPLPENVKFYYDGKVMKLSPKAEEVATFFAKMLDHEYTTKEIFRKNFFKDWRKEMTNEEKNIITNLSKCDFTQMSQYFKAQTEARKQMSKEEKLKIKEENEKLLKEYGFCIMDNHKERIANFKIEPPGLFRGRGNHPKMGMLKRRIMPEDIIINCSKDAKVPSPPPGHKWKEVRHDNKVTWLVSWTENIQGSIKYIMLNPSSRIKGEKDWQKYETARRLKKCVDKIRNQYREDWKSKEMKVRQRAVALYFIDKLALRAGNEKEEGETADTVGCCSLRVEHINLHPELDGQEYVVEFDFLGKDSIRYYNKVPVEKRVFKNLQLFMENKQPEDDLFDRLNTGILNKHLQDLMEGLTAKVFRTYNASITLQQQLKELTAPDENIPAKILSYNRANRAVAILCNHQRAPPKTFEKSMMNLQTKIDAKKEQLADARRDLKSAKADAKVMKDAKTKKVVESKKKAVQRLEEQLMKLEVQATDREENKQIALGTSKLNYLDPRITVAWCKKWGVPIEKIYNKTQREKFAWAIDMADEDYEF

NCI-H460 [20] = experiment: Antitumor activity against human NCI-H460 cells xenografted subcutaneously in BALB/c nude mouse assessed as decreased tumor size at 60 to 120 mg/kg, po qd for 6 days relative to control; format: functional, organism-based; outline: as §3
Bos taurus [21] = species on record: Bos taurus; experiment: Inhibition of bovine tubulin assessed as inhibition of microtubule formation preincubated at 3 uM by light-scattering assay; outline: as §5
NCI-H460 [22] = experiment: Induction of apoptosis human NCI-H460 cells assessed as caspase 3 cleavage; format: functional, cell-based
NCI-H460 [23] = experiment: Antitumor activity against human NCI-H460 cells xenografted subcutaneously in BALB/c nude mouse assessed as increased tumor regression at 60 to 120 mg/kg, po for 6 days relative to control; format: functional, organism-based; outline: as §3
H1229 = experiment: Anticancer activity against human H1229 cells xenografted in orthotropic lung cancer nude mouse model assessed as cancer growth inhibition at 120 mg/kg, po administered for 2 weeks monitored for 10 weeks; format: functional, organism-based; parameters: dose 120 mg/kg
Outline: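 Orthotopic lung model using H-1229 cells. Nude mice were irradiated (500 rads γ) and anesthetized with ketamine/xylazine (160/12 mg/kg, im), then tumor tissue was implanted by cannula. Oral dosing lasted 2 weeks. Mice were checked daily for morbidity, and animal and primary tumor weights were recorded over 10 weeks.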

NCI-H460 [24] = experiment: Antitumor activity against human NCI-H460 cells xenografted subcutaneously in BALB/c nude mouse assessed as decreased tumor size at 10 to 20 mg/kg, ip for 6 days relative to control; format: functional, organism-based; outline: as §3
NCI-H460 [25] = experiment: Effect on cell cycle in human NCI-H460 cells assessed as rounded-up phenotype at 1 uM after 24 hrs; format: functional, cell-based
Outline: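 Morphology of H460 cells was inspected for rounding after 1 μM treatment for 24 h.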

NCI-H460 [26] = experiment: Increase in MPM2 phosphoprotein level in human NCI-H460 cells after 16 hrs by immunoblotting analysis; format: functional, cell-based; outline: as §4
NCI-H460 [27] = experiment: Antimitotic activity in human NCI-H460 cells assessed as mitotic catastrophe at 3 uM after 12 hrs using DAPI staining based immunofluorescence analysis; format: functional, cell-based
Outline: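 H460 cells were treated at 3 μM for 12 h and co-stained for α-tubulin (immunofluorescence) and DAPI. Images were taken at 1000×, and centrosome number was counted in 50 cells.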

NCI-H460 [28] = experiment: Antitumor activity against human NCI-H460 cells xenografted subcutaneously in BALB/c nude mouse assessed as increased tumor regression at 10 to 20 mg/kg, ip for 6 days relative to control; format: functional, organism-based; outline: as §3
NCI-H460 [29] = experiment: Cell cycle arrest in human NCI-H460 cells assessed as cell accumulation in 4N ploidy after 24 hrs using propidium iodide staining based flow cytometric analysis; format: functional
NCI-H460 [30] = experiment: Induction of apoptosis human NCI-H460 cells assessed as PARP cleavage; format: functional, cell-based
NCI-H460 [31] = experiment: Antitumor activity against human NCI-H460 cells xenografted subcutaneously in BALB/c nude mouse assessed as survival rate at 60 to 120 mg/kg, po qd for 6 days relative to control; format: functional, organism-based; outline: as §3

## C/C(=N\OCCN)c1ccc(Nc2c3ccccc3nc3occc23)cc1.Cl
[1]
  bioavailability: 57.1%
[2]
  AUC(0-inf): 2070 ng·h/mL
Lung
  Drug uptake: Active
[3]
  Tmax: 0.5 h
[4]
  Vd: 13.5 L/kg
[5]
  clearance: 91.9 mL/min/kg
[6]
  solubility: 1050 µg/mL
[7]
  MRT: 3 h
[8]
  Vd: 38.8 L/kg
[9]
  Cmax: 1490 ng/mL
[10]
  MRT: 2.5 h
[11]
  half-life: 3.4 h
[12]
  AUC(0-inf): 363 ng·h/mL
[13]
  Cmax: 1900 ng/mL
[14]
  half-life: 4.9 h

## C/C(=N\OCCN)c1ccc(Nc2c3ccccc3nc3occc23)cc1
NCI-H460 [15]
  Activity: Active
NCI-H460 [16]
  Activity: Dose-dependent effect
Bos taurus [17]
  inhibition: 50%
[18]
  inhibition: inactive
[19]
  inhibition: inactive
NCI-H460 [20]
  Activity: Active
Bos taurus [21]
  inhibition: Active
NCI-H460 [22]
  Activity: Dose-dependent effect
NCI-H460 [23]
  Activity: Active
H1229
  Activity: Active
NCI-H460 [24]
  Activity: Active
NCI-H460 [25]
  Activity: Active
NCI-H460 [26]
  Activity: Dose-dependent effect
NCI-H460 [27]
  Activity: Active
NCI-H460 [28]
  Activity: Active
NCI-H460 [29]
  Activity: Dose-dependent effect
NCI-H460 [30]
  Activity: Dose-dependent effect
NCI-H460 [31]
  Activity: Active
